Measurements from article PMC4018401 (Journal of Medicinal Chemistry, 2014).

Assays:
HepG2 cytotoxicity assay = format: cell-based; conditions: human, HepG2 cells
[1] = Microsomal stability, rat and human liver microsomes; format: in vitro ADME; conditions: rat and human hepatic microsomes
[2] = system: P. falciparum Tm93-C1088 (atovaquone resistant clinical isolate); assay: SYBR Green I parasite growth inhibition, P. falciparum Tm93-C1088; format: cell-based; conditions: Plasmodium falciparum, 72 h, read-out: EC50 TM93-C1088 (WRAIR)
Method in brief: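 Atovaquone-resistant Thai isolate with cytochrome b Y268S, grown asynchronously in human erythrocytes (RPMI-1640/HEPES/hypoxanthine/Albumax II; 5% O2, 5% CO2, 90% N2). Triplicate 2-fold dilutions, 2% hematocrit, 0.2% starting parasitemia, 72 h at 37 °C. SYBR Green I dye–detergent added for 1 h in the dark at room temperature, fluorescence read at ex 497/em 520 nm. EC50 by nonlinear regression against drug-free wells; at least three determinations.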

[3] = biological target: T1, P. falciparum cytochrome bc1 complex (Plasmodium falciparum, UniProt Q02768); assay: Inhibition of P. falciparum cytochrome bc1; format: biochemical
T1 sequence (Q02768 1-376): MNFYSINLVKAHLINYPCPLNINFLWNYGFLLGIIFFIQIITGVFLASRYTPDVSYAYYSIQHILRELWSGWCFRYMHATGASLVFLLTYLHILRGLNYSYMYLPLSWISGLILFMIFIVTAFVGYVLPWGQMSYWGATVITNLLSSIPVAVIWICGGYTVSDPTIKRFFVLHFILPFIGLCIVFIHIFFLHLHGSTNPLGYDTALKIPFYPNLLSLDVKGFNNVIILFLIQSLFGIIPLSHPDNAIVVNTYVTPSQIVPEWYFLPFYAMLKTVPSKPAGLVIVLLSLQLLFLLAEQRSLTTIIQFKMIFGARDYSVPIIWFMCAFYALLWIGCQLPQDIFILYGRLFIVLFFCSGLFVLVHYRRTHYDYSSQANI
Method in brief: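 Cytochrome c reductase assays. P. falciparum mitochondria: stirred cuvette at 35 °C with 100 μM decylubiquinol, 100 μM horse heart cytochrome c, 0.1 mg/mL dodecyl maltoside, 60 mM HEPES pH 7.4, 10 mM malonate, 1.0 mM EDTA, 2.0 mM KCN. Human HEK-293 mitochondria: detergent-solubilised; 50 mM Tricine pH 8.0, 100 mM KCl, 4 mM KCN, 50 μM each substrate. Baseline-subtracted initial rates expressed as fraction of uninhibited control.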

[4] = system: P. yoelii (Kenya strain) infected mice; conditions: side-by-side tests; cited from earlier work
[5] = system: P. yoelii (Kenya strain) infected mice; assay: In vivo efficacy against murine malaria; set-up: species or system Plasmodium yoelii; conditions: for in vivo antimalarial activity: P. yoelii in mice, oral; for times less effective than 7 against murine malaria: relative to compound 7
Method in brief: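 Female CF1 mice infected intravenously with 2.5–5.0 × 105 P. yoelii (Kenya strain) parasitized erythrocytes from a donor; groups of four. Test compound in PEG-400 given by oral gavage once daily for 4 days, starting the day after inoculation; initial doses 0.1–10 mg/kg/day, adjusted if needed. Chloroquine phosphate as positive control. Day-5 parasitemia read from Giemsa smears. Cure means parasite-free 30 days after the last dose; NRD is the dose needed for cure.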

| SMILES | IC50 (HepG2 cytotoxicity assay) [µM] | metabolic stability in microsomes [1] | also measured |
| --- | --- | --- | --- |
| Cc1[nH]c2ccccc2c(=O)c1-c1ccc(Oc2ccccc2)cc1 [Compound 3, 2-Methyl-3-(4-phenoxyphenyl)quinolin-4(1H)-one] | > 10 | – | – |
| Cc1[nH]c2ccccc2c(=O)c1-c1ccc(Oc2ccc(OC(F)(F)F)cc2)cc1 [Compound 4, 2-Methyl-3-(4-(4-(trifluoromethoxy)phenoxy)phenyl)quinolin-4(1H)-one] | > 10 | no detectable degradation | – |
| Cc1[nH]c2ccc(Cl)cc2c(=O)c1-c1ccc(Oc2ccc(OC(F)(F)F)cc2)cc1 [Compound 5, 6-Chloro-2-methyl-3-(4-(4-(trifluoromethoxy)phenoxy)phenyl)quinolin-4(1H)-one] | > 10 | – | – |
| COc1ccc2c(=O)c(-c3ccc(Oc4ccc(OC(F)(F)F)cc4)cc3)c(C)[nH]c2c1 [Compound 6, 7-Methoxy-2-methyl-3-(4-(4-(trifluoromethoxy)phenoxy)phenyl)quinolin-4(1H)-one] | > 10 | metabolized at a moderate to intermediate rate | – |
| COc1cc2[nH]c(C)c(-c3ccc(Oc4ccc(OC(F)(F)F)cc4)cc3)c(=O)c2cc1Cl [Compound 7, 6-Chloro-7-methoxy-2-methyl-3-(4-(4-(trifluoromethoxy)phenoxy)phenyl) quinolin-4(1H)-one] | > 10 | – | EC50 [2]: 0.001 µM; parasite selectivity (P. falciparum vs human cytochrome bc1) [3]: ≥ 20000 fold; fold more effective than atovaquone against murine malaria [4]: 30 fold |
| COc1cc2[nH]c(C)c(-c3ccc(Oc4ccccc4)cc3)c(=O)c2cc1F [Compound 13, 6-Fluoro-7-methoxy-2-methyl-3-(4-phenoxyphenyl)quinolin-4(1H)-one] | > 10 | – | – |
| Cc1[nH]c2ccc(F)cc2c(=O)c1-c1ccc(Oc2ccc(OC(F)(F)F)cc2)cc1 [Compound 18a, 6-Fluoro-2-methyl-3-(4-(4-(trifluoromethoxy)phenoxy)phenyl)quinolin-4(1H)-one] | > 10 | – | – |
| COc1cc2[nH]c(C)c(-c3ccc(Oc4ccc(OC(F)(F)F)cc4)cc3)c(=O)c2cc1F [Compound 18b, 6-Fluoro-7-methoxy-2-methyl-3-(4-(4-(trifluoromethoxy)phenoxy)phenyl)quinolin-4(1H)-one] | > 10 | – | – |
| COc1cc2[nH]c(C)c(-c3ccc(Oc4cccc(OC(F)(F)F)c4)cc3)c(=O)c2cc1Cl [Compound 20a, 6-Chloro-7-methoxy-2-methyl-3-(4-(3-(trifluoromethoxy)phenoxy)phenyl)quinolin-4(1H)-one] | – | metabolically unstable | in vivo antimalarial activity [5]: ineffective in vivo |
| COc1cc2[nH]c(C)c(-c3ccc(Oc4ccc(C(F)(F)F)cc4)cc3)c(=O)c2cc1Cl [Compound 20b, 6-Chloro-7-methoxy-2-methyl-3-(4-(4-(trifluoromethyl)phenoxy)phenyl)quinolin-4(1H)-one] | – | metabolically stable | – |
| COc1cc2[nH]c(C)c(-c3ccc(Oc4ccc(Cl)cc4)cc3)c(=O)c2cc1Cl [Compound 20c, 6-Chloro-3-(4-(4-chlorophenoxy)phenyl)-7-methoxy-2-methylquinolin-4(1H)-one] | > 10 | metabolically stable | times less effective than 7 against murine malaria [5]: 3–10 times |
| COc1cc2[nH]c(C)c(-c3ccc(Oc4ccc(F)cc4)cc3)c(=O)c2cc1Cl [Compound 20d, 6-Chloro-3-(4-(4-fluorophenoxy)phenyl)-7-methoxy-2-methylquinolin-4(1H)-one] | – | metabolically stable | – |
| COc1cc2[nH]c(C)c(-c3ccc(Oc4ccc(OC(F)(F)F)cc4)nc3)c(=O)c2cc1Cl [Compound 25a, 6-Chloro-7-methoxy-2-methyl-3-(6-(4-(trifluoromethoxy)phenoxy)pyridin-3-yl)quinolin-4(1H)-one] | > 10 | – | times less effective than 7 against murine malaria [5]: 3–10 times |
| COc1cc2[nH]c(C)c(-c3ccc(Oc4ccc(OC(F)(F)F)cc4)cn3)c(=O)c2cc1Cl [Compound 25b, 6-Chloro-7-methoxy-2-methyl-3-(5-(4-(trifluoromethoxy)phenoxy)pyridin-2-yl)quinolin-4(1H)-one] | > 10 | – | – |
| COc1cc2[nH]c(C)c(-c3cnc(Oc4ccc(OC(F)(F)F)cc4)nc3)c(=O)c2cc1Cl [Compound 25c, 6-Chloro-7-methoxy-2-methyl-3-(2-(4-(trifluoromethoxy)phenoxy)pyrimidin-5-yl)quinolin-4(1H)-one] | > 10 | – | – |
| O=C1C(O)=C([C@H]2CC[C@H](c3ccc(Cl)cc3)CC2)C(=O)c2ccccc21 [atovaquone, reference compound] | > 10 | – | – |
| CCCCCCCc1c(C)nc2cc(OC)ccc2c1O [endochin, reference compound] | > 10 | – | in vivo antimalarial activity [5]: inactive in vivo |
